SMILES strings stand for the structures. Active and inactive are the calls of the source. No cut-off for these calls is given here.

For data set [1], the species on record is Homo sapiens. In words: Selectivity ratio of Ki for human liver cathepsin H to Ki for human recombinant cathepsin B.
Data set [2] has as its target T1, Cathepsin B (Homo sapiens, UniProt P07858). Kind of data set: Mixed inhibition of cathepsin B (unknown origin) endopeptidase activity assessed as inhibition constant for enzyme-inhibitor complex.
The target in data set [3] is T1, Cathepsin B. Kind of data set: Noncompetitive inhibition of cathepsin B (unknown origin) exopeptidase activity assessed as inhibition constant for enzyme-inhibitor complex.
Data set [4] has as its target T1, Cathepsin B. In words: Inhibition of human recombinant cathepsin B endopeptidase activity using Z-Arg-Arg-AMC substrate at 50 uM. Put shortly: (§1)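 Single-point screen at 50 μM inhibitor with 5% DMSO and 0.01% Triton X-100, at 37 °C. Endopeptidase: catB 5 nM with Z-Arg-Arg-AMC 5 μM, phosphate pH 6.0, ex 380/em 460 nm. Exopeptidase: catB 0.5 nM with Abz-GIVRAK(Dnp)-OH 1 μM, acetate pH 5.0, ex 320/em 420 nm. Relative inhibition = 100(1 − vi/vo). Two runs in duplicate.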

Data set [5] addresses T1, Cathepsin B. Kind of data set: Mixed inhibition of cathepsin B (unknown origin) endopeptidase activity assessed as inhibition constant for enzyme-substrate-inhibitor complex.
For data set [6], the target named is T1, Cathepsin B. Kind of data set: Inhibition of human recombinant cathepsin B exopeptidase activity using Abz-Gly-Ile-Val-Arg-Ala-Lys(Dnp)-OH substrate at 50 uM. A digest of the protocol:
as §1

The species entered for data set [7] is Homo sapiens. In words: Selectivity ratio of Ki for human recombinant cathepsin L to Ki for human recombinant cathepsin B.
The target of data set [8] is T2, Pro-cathepsin H (Homo sapiens, UniProt P09668).
T2 sequence (P09668 whole entry): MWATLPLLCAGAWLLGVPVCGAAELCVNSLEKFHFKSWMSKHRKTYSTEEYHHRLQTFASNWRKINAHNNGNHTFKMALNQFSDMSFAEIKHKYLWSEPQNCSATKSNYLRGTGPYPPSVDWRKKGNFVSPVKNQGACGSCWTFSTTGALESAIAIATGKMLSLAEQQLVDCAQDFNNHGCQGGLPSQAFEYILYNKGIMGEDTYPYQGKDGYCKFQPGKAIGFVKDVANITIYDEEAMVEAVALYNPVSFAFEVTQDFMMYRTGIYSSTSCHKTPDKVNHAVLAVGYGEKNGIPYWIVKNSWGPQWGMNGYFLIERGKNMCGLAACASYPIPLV
Kind of data set: Noncompetitive inhibition of human liver cathepsin H endopeptidase activity using R-AMC substrate assessed as inhibition constant for enzyme-inhibitor complex. A digest of the protocol: (§2)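 Native catH isolated from human liver was preactivated for 5 min at 37 °C in 100 mM phosphate pH 6.8 with 0.1% PEG 8000, 5 mM DTT and 1.5 mM EDTA. Arg-AMC was used at 20, 80 and 160 μM, with inhibitor at 0–200 μM (seven levels) and 5% DMSO. […] Run twice in duplicate.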

The target of data set [9] is T2, Pro-cathepsin H. Kind of data set: Noncompetitive inhibition of human liver cathepsin H endopeptidase activity using R-AMC substrate assessed as inhibition constant for enzyme-substrate-inhibitor complex. Put shortly: as §2
Data set [10] has as its system MCF-10A. In words: Inhibition of human MCF10A neoT cell invasion expressing c-Ha-Ras oncogene at 5 uM after 30 mins relative to DMSO-treated control. The format is functional. To be noted: 72 h, in the assay text read “after 72 hrs” for “after 30 mins”. A digest of the protocol:
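xCELLigence CIM-16 invasion assay. Upper chamber coated with 5 mg/mL Matrigel; lower well coated with bovine fibronectin. Compound 5 μM or 0.05% DMSO in both chambers, equilibrated 30 min at 37 °C. Then 3 × 10^4 cells seeded in serum-free medium, cell index read every 15 min for 72 h. Invasion = cell index with compound / DMSO; mean ± SD, n = 4, two experiments.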

For data set [11], the system named is MCF-10A. Kind of data set: Cytotoxicity against human MCF10A neoT cells expressing c-Ha-Ras oncogene at 5 uM measured at 15 mins interval up to 3 days. It counts as cell-based. Put shortly: (§3)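 MCF-10A neoT cells, 7500 per well, monitored on the xCELLigence impedance system (cell index read every 15 min). After ~10 h, in log growth, 2.5 or 5 μM compound or 0.2% DMSO was added. Run for 72 h, with medium containing inhibitor renewed every 24 h.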

The target of data set [12] is T1, Cathepsin B. Kind of data set: Uncompetitive inhibition of human recombinant […] assessed as inhibition constant for enzyme-substrate-inhibitor complex.
Data set [13] deals with MCF-10A. In words: Cytotoxicity against human MCF10A neoT cells expressing c-Ha-Ras oncogene at 2.5 uM measured at 15 mins interval up to 3 days. It counts as cell-based. Put shortly: as §3
Data set [14] concerns the target T1, Cathepsin B. To be noted: MCF10A neoT, 5 uM.
In data set [15] the test system is MCF-10A. Kind of data set: Increase in proliferation of human MCF10A neoT cells expressing c-Ha-Ras oncogene at 2.5 uM measured at 15 mins interval up to 3 days. It counts as ADME, cell-based. A digest of the protocol: as §3
Data set [16] addresses T1, Cathepsin B. To be noted: MCF10A neoT, 5 uM. This is another data set of the same source.
Data set [17] concerns MCF-10A. In words: Increase in proliferation of human MCF10A neoT cells expressing c-Ha-Ras oncogene at 5 uM measured at 15 mins interval up to 3 days. The format is ADME, cell-based. A digest of the protocol:
as §3

In data set [18] the target is T1, Cathepsin B. Kind of data set: Noncompetitive inhibition of human recombinant cathepsin B exopeptidase activity using Abz-Gly-Ile-Val-Arg-Ala-Lys(Dnp)-OH substrate. A digest of the protocol: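 Human recombinant catB, preactivated 5 min at 37 °C in assay buffer containing 0.1% PEG 8000, 5 mM DTT and 1.5 mM EDTA. […] Exopeptidase: 60 mM acetate pH 5.0, Abz-GIVRAK(Dnp)-OH 1/3/6 μM (Km 6.3 μM). Inhibitor 0–200 μM, 5% DMSO, 37 °C, fluorescence rate; two runs in duplicate.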

For another data set, the target named is Procathepsin L (Homo sapiens, UniProt P07711). Kind of data set: Competitive inhibition of human recombinant cathepsin L endopeptidase activity using Z-FR-AMC substrate expressed in Escherichia coli assessed as inhibition constant for enzyme-inhibitor complex. A digest of the protocol: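 Ki from rates at three substrate levels with inhibitor at 0, 20, 40, 60, 80, 100 and 200 μM. Enzymes were preactivated 5 min at 37 °C. CatL (recombinant, E. coli): 100 mM acetate pH 5.5, Z-Phe-Arg-AMC 0.5/1/4 μM. CatH (native, human liver): 100 mM phosphate pH 6.8, Arg-AMC 20/80/160 μM. Buffers held 0.1% PEG 8000, 5 mM DTT and 1.5 mM EDTA, plus 5% DMSO. Two runs in duplicate.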
Procathepsin L, sequence (P07711 whole entry): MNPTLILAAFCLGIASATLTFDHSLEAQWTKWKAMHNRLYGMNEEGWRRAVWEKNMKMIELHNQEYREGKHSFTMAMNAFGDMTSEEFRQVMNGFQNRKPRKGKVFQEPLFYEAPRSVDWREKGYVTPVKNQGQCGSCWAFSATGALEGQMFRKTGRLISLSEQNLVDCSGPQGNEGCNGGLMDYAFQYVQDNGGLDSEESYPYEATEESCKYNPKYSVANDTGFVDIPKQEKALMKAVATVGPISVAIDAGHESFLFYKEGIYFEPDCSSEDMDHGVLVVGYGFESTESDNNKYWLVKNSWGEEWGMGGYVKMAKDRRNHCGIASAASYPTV

On to `O=[N+]([O-])c1ccc(O)c2ncccc12` [NITROXOLINE], for which the Ratio Ki in the data set listed under Homo sapiens [1] turned out to be 7.4; in the data set filed under Homo sapiens [7], 4.8. Moreover, the inhibitory constant (Ki) on Cathepsin B [2] came out at 154 µM; on Cathepsin B [3], 272 µM; on Cathepsin B [5], 39.5 µM. Further, the inhibition on Cathepsin B [4] amounted to 21.9%; on Cathepsin B [6], 24.7%.
Consider `N#CCNCc1cc([N+](=O)[O-])c2cccnc2c1O`, for which the values for the Ratio Ki in the data set filed under Homo sapiens [1] and in the data set filed under Homo sapiens [7] were 24 and 23, respectively. The Ki on Pro-cathepsin H [8] was determined as 129 µM; at Pro-cathepsin H [9] it was 129 µM; at Cathepsin B [12], 5 µM; at Cathepsin B [18], 426 µM; at Procathepsin L, 124 µM. For the same molecule, the inhibition at 5 µM in the data set with MCF-10A [10] came to 80%. The Activity result in the data set with MCF-10A [11] is recorded as “Non-toxic”; in the data set with MCF-10A [13], “Non-toxic”; with MCF-10A [15] it was 113%; in the data set with MCF-10A [17], 117%. Also, the inhibition result on Cathepsin B [14] and at Cathepsin B [16] was “Active” in each case.

One may read the Ki as the dissociation constant of the complex between target and ligand, obtained from inhibition or displacement. Broadly, the inhibition is the drop in the measured response relative to a control, in per cent.

Values taken from ChEMBL document CHEMBL2311469, “Development of new cathepsin B inhibitors: combining bioisosteric replacements and structure-based design to explore the structure-activity relationships of nitroxoline derivatives” (J Med Chem, 2013).
